Measurements from paper PMC7808142 (ACS Omega, 2020).

Key:
[1] = Pharmacokinetics in rats after intravenous and oral administration; assay type: in vivo, Sprague-Dawley rats; conditions: rat; for AUC(0-inf) / AUC(0-t) / C0 / MRT last / Vd / clearance / half-life / Cmax / bioavailability / Tmax: male, Sprague-Dawley, plasma; for half-life: t1/2, rat; for half-life / Tmax / AUCextr / t1/2: n = 3
Procedure, shortened: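 Male SD rats (220–250 g), fasted 12 h, with jugular vein cannulae placed 2 days earlier under pentobarbital. Groups of 3 received 5 mg/kg iv (2 mg/mL with 30% HP-β-CD) or 100 mg/kg po (10 mg/mL suspension in 0.5% CMC-Na). Plasma (50 μL) was mixed with terfenadine internal standard and analysed by MRM LC-MS/MS (calibration 1.00–1000 ng/mL). Parameters are mean ± SD.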

[2] = Stability in rat plasma under different storage conditions; assay type: in vitro ADME; conditions: n = 5
[3] = autosampler for 24 h (4 °C), spiked 2.00 ng/mL
[4] = autosampler for 24 h (4 °C), spiked 50.0 ng/mL
[5] = autosampler for 24 h (4 °C), spiked 800 ng/mL
[6] = long-term (30 days at -80 °C), spiked 2.00 ng/mL
[7] = long-term (30 days at -80 °C), spiked 50.0 ng/mL
[8] = long-term (30 days at -80 °C), spiked 800 ng/mL
[9] = three freeze/thaw cycles, spiked 2.00 ng/mL
[10] = three freeze/thaw cycles, spiked 50.0 ng/mL
[11] = three freeze/thaw cycles, spiked 800 ng/mL

C[C@@H]1CC[C@H]2[C@@H](C)C(=O)O[C@@H]3O[C@@]4(C)CC[C@@H]1[C@]32OO4 [artemisinin, Artemisinin]
AUC(0-inf) ([1]; iv, 5 mg/kg): 130 ± 39.1 ng·h/mL | AUC(0-t) ([1]; iv, 5 mg/kg): 129 ± 38.9 ng·h/mL | C0 ([1]; iv, 5 mg/kg): 700 ± 166 ng/mL | MRT last ([1]; iv, 5 mg/kg): 0.408 ± 0.066 h | Vd ([1]; iv, 5 mg/kg): 45.1 ± 12.3 L/kg | clearance ([1]; iv, 5 mg/kg): 674 ± 174 mL/min/kg | half-life ([1]; iv, 5 mg/kg, i.v. 5 mg/kg): 0.77 ± 0.06 h | AUC(0-inf) ([1]; po, 100 mg/kg): 318 ± 21.6 ng·h/mL | AUC(0-t) ([1]; po, 100 mg/kg): 309 ± 22.3 ng·h/mL | Cmax ([1]; po, 100 mg/kg): 65.1 ± 10.4 ng/mL | MRT last ([1]; po, 100 mg/kg): 3.46 ± 0.249 h | bioavailability ([1]; po, 100 mg/kg): 12.2 ± 0.832% | Tmax ([1]; po, 100 mg/kg, p.o. 100 mg/kg): 1.33 ± 0.58 h | half-life ([1]; po, 100 mg/kg, p.o. 100 mg/kg): 2.22 ± 0.25 h | time after which the compound could not be detected in blood ([1]; i.v. 5 mg/kg): 4 h | AUCextr ([1]; i.v. 5 mg/kg): 0.967 ± 0.110% | t1/2 ([1]; i.v. 5 mg/kg, 5 mg/kg): 0.773 ± 0.0598 h | time until which the compound was detectable in plasma (above LLOQ) ([1]; p.o. 100 mg/kg): 12 h | AUCextr ([1]; p.o. 100 mg/kg): 2.89 ± 0.999% | stability, accuracy (%, RE) [2, 3]: 95.7% | stability, measured concentration [2, 3]: 1.91 ± 0.02 ng/mL | stability, accuracy (%, RE) [2, 4]: 91.0% | stability, measured concentration [2, 4]: 45.5 ± 0.66 ng/mL | stability, accuracy (%, RE) [2, 5]: 97.1% | stability, measured concentration [2, 5]: 777 ± 6.68 ng/mL | stability, accuracy (%, RE) [2, 6]: 97.3% | stability, measured concentration [2, 6]: 1.95 ± 0.02 ng/mL | stability, accuracy (%, RE) [2, 7]: 91.3% | stability, measured concentration [2, 7]: 45.7 ± 1.46 ng/mL | stability, accuracy (%, RE) [2, 8]: 95.2% | stability, measured concentration [2, 8]: 762 ± 9.29 ng/mL | stability, accuracy (%, RE) [2, 9]: 95.2% | stability, measured concentration [2, 9]: 1.90 ± 0.02 ng/mL | stability, accuracy (%, RE) [2, 10]: 95.2% | stability, measured concentration [2, 10]: 47.6 ± 0.52 ng/mL | stability, accuracy (%, RE) [2, 11]: 96.3% | stability, measured concentration [2, 11]: 770 ± 9.11 ng/mL

C[C@@H]1CC[C@H]2[C@@H](C)C(=O)O[C@@H]3O[C@@]4(C)CC[C@@H]1[C@]32O4 [deoxyartemisinin, Deoxyartemisinin]
AUC(0-inf) ([1]; iv, 5 mg/kg): 222 ± 47.1 ng·h/mL | AUC(0-t) ([1]; iv, 5 mg/kg): 219 ± 46.1 ng·h/mL | C0 ([1]; iv, 5 mg/kg): 1070 ± 173 ng/mL | MRT last ([1]; iv, 5 mg/kg): 0.671 ± 0.183 h | Vd ([1]; iv, 5 mg/kg): 48.3 ± 8 L/kg | clearance ([1]; iv, 5 mg/kg): 385 ± 74.5 mL/min/kg | half-life ([1]; iv, 5 mg/kg, i.v. 5 mg/kg): 1.12 ± 0.16 h | AUC(0-inf) ([1]; po, 100 mg/kg): 71 ± 14.1 ng·h/mL | AUC(0-t) ([1]; po, 100 mg/kg): 67.3 ± 14.2 ng·h/mL | Cmax ([1]; po, 100 mg/kg): 62.4 ± 31.3 ng/mL | MRT last ([1]; po, 100 mg/kg): 1.21 ± 0.388 h | bioavailability ([1]; po, 100 mg/kg): 1.6 ± 0.317% | Tmax ([1]; po, 100 mg/kg, p.o. 100 mg/kg): ~0.39 h | half-life ([1]; po, 100 mg/kg, p.o. 100 mg/kg): 1.12 ± 0.156 h | time after which the compound could not be detected in blood ([1]; i.v. 5 mg/kg): 8 h | AUCextr ([1]; i.v. 5 mg/kg): 1.33 ± 0.214% | t1/2 ([1]; i.v. 5 mg/kg, 5 mg/kg): 1.45 ± 0.059 h | time until which the compound was detectable in plasma (above LLOQ) ([1]; p.o. 100 mg/kg): 6 h | AUCextr ([1]; p.o. 100 mg/kg): 5.33 ± 1.92% | stability, measured concentration [2, 3]: 2.18 ± 0.10 ng/mL | stability, accuracy (%, RE) [2, 4]: 99.0% | stability, measured concentration [2, 4]: 53.9 ± 1.66 ng/mL | stability, accuracy (%, RE) [2, 5]: 99.0% | stability, measured concentration [2, 5]: 782 ± 26.3 ng/mL | stability, accuracy (%, RE) [2, 6]: 101.5% | stability, measured concentration [2, 6]: 2.03 ± 0.07 ng/mL | stability, accuracy (%, RE) [2, 7]: 108.4% | stability, measured concentration [2, 7]: 54.2 ± 1.91 ng/mL | stability, accuracy (%, RE) [2, 8]: 96.0% | stability, measured concentration [2, 8]: 768 ± 50.2 ng/mL | stability, measured concentration [2, 9]: 1.98 ± 0.08 ng/mL | stability, accuracy (%, RE) [2, 10]: 109.1% | stability, measured concentration [2, 10]: 52.3 ± 0.99 ng/mL | stability, accuracy (%, RE) [2, 11]: 109.1% | stability, measured concentration [2, 11]: 774 ± 16.0 ng/mL
